Results: ChEMBL document CHEMBL3046615, “Isolation of nematicidal compounds from Tagetes patula L. yellow flowers: structure-activity relationship studies against cyst nematode Heterodera zeae infective stage larvae” (2011)
Calls of active or inactive are those of the source. The calls are words filed in the database; no cut-off is given here.

Key:
Heterodera zeae [1] = test: Nematicidal activity against Heterodera zeae infective stage larvae assessed as nematode mortality at 0.125% under dark conditions measured 5 to 60 min post dose by stereoscopic microscopy; assay type: functional, organism-based
Summary of the method: (§1)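 H. zeae freshly hatched second-stage juveniles, 100 per plate, three replicates, at 28 ± 2 °C under light or in a dark box. Dilutions are % of a stock: 30 mg/mL for extracts/fractions, 1 mg/mL for pure compounds. Methanol-, DMSO- or water-soluble samples were tested in glass cavity blocks. Petroleum ether-soluble samples were air-dried in the block and covered with agar pieces bearing cultured larvae. Mortality was followed over 5–60 min; each value is the mean of three experiments.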

Heterodera zeae [2] = test: Nematicidal activity against Heterodera zeae infective stage larvae assessed as nematode mortality at 0.125% under dark conditions measured 72 hr post dose by stereoscopic microscopy; assay type: functional
Summary of the method: (§2)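 Freshly hatched H. zeae second-stage juveniles, 100 per Petri plate, three replicates. Samples in MeOH, DMSO or water were tested in glass cavity blocks; petroleum ether samples were dried onto the block and larvae transferred on agar pieces. Percentages are dilutions of 30 mg/mL stocks (extracts/fractions) or 1 mg/mL stocks (pure compounds). Incubated at 28 ± 2 °C in light or dark box; mortality averaged over three replicates.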

Heterodera zeae [3] = test: Nematicidal activity against Heterodera zeae infective stage larvae assessed as nematode mortality at 2% under dark conditions measured 5 to 60 min post dose by stereoscopic microscopy; assay type: functional, organism-based; summary of the method: as §1
Heterodera zeae [4] = test: Nematicidal activity against Heterodera zeae infective stage larvae assessed as nematode mortality at 5% under dark conditions measured 5 to 60 min post dose by stereoscopic microscopy; assay type: functional, organism-based; summary of the method: as §1
Heterodera zeae [5] = test: Nematicidal activity against Heterodera zeae infective stage larvae assessed as nematode mortality at 0.125% under light conditions measured 24 hr post dose by stereoscopic microscopy; assay type: functional; summary of the method: as §2
Heterodera zeae [6] = test: Nematicidal activity against Heterodera zeae infective stage larvae assessed as nematode mortality at 5% under light conditions measured 5 to 60 min post dose by stereoscopic microscopy; assay type: functional, organism-based; summary of the method: as §1
Heterodera zeae [7] = test: Nematicidal activity against Heterodera zeae infective stage larvae assessed as nematode mortality at 0.5% under light conditions measured 5 to 60 min post dose by stereoscopic microscopy; assay type: functional, organism-based; summary of the method: as §1
Heterodera zeae [8] = test: Nematicidal activity against Heterodera zeae infective stage larvae assessed as nematode mortality at 0.5% under dark conditions measured 72 hr post dose by stereoscopic microscopy; assay type: functional; summary of the method: as §2
Heterodera zeae [9] = test: Nematicidal activity against Heterodera zeae infective stage larvae assessed as nematode mortality at 0.25% under dark conditions measured 72 hr post dose by stereoscopic microscopy; assay type: functional; summary of the method: as §2
Heterodera zeae [10] = test: Nematicidal activity against Heterodera zeae infective stage larvae assessed as nematode mortality at 0.25% under dark conditions measured 5 to 60 min post dose by stereoscopic microscopy; assay type: functional, organism-based; summary of the method: as §1
Heterodera zeae [11] = test: Nematicidal activity against Heterodera zeae infective stage larvae assessed as nematode mortality at 1% under light conditions measured 24 hr post dose by stereoscopic microscopy; assay type: functional; summary of the method: as §2
Heterodera zeae [12] = test: Nematicidal activity against Heterodera zeae infective stage larvae assessed as nematode mortality at 0.25% under light conditions measured 5 to 60 min post dose by stereoscopic microscopy; assay type: functional, organism-based; summary of the method: as §1
Heterodera zeae [13] = test: Nematicidal activity against Heterodera zeae infective stage larvae assessed as nematode mortality at 0.125% under light conditions measured 5 to 60 min post dose by stereoscopic microscopy; assay type: functional, organism-based; summary of the method: as §1
Heterodera zeae [14] = test: Nematicidal activity against Heterodera zeae infective stage larvae assessed as nematode mortality at 0.25% under dark conditions measured 48 hr post dose by stereoscopic microscopy; assay type: functional; summary of the method: as §2
Heterodera zeae [15] = test: Nematicidal activity against Heterodera zeae infective stage larvae assessed as nematode mortality at 0.125% under light conditions measured 72 hr post dose by stereoscopic microscopy; assay type: functional; summary of the method: as §2
Heterodera zeae [16] = test: Nematicidal activity against Heterodera zeae infective stage larvae assessed as nematode mortality at 0.125% under dark conditions measured 24 hr post dose by stereoscopic microscopy; assay type: functional; summary of the method: as §2
Heterodera zeae [17] = test: Nematicidal activity against Heterodera zeae infective stage larvae assessed as nematode mortality at 0.5% under light conditions measured 72 hr post dose by stereoscopic microscopy; assay type: functional; summary of the method: as §2
Heterodera zeae [18] = test: Nematicidal activity against Heterodera zeae infective stage larvae assessed as nematode mortality at 1% under dark conditions measured 5 to 60 min post dose by stereoscopic microscopy; assay type: functional, organism-based; summary of the method: as §1
Heterodera zeae [19] = test: Nematicidal activity against Heterodera zeae infective stage larvae assessed as nematode mortality at 0.25% under light conditions measured 72 hr post dose by stereoscopic microscopy; assay type: functional; summary of the method: as §2
Heterodera zeae [20] = test: Nematicidal activity against Heterodera zeae infective stage larvae assessed as nematode mortality at 0.125% under dark conditions measured 48 hr post dose by stereoscopic microscopy; assay type: functional; summary of the method: as §2
Heterodera zeae [21] = test: Nematicidal activity against Heterodera zeae infective stage larvae assessed as nematode mortality at 0.5% under dark conditions measured 24 hr post dose by stereoscopic microscopy; assay type: functional; summary of the method: as §2
Heterodera zeae [22] = test: Nematicidal activity against Heterodera zeae infective stage larvae assessed as nematode mortality at 1% under light conditions measured 5 to 60 min post dose by stereoscopic microscopy; assay type: functional, organism-based; summary of the method: as §1
Heterodera zeae [23] = test: Nematicidal activity against Heterodera zeae infective stage larvae assessed as nematode mortality at 0.5% under dark conditions measured 48 hr post dose by stereoscopic microscopy; assay type: functional; summary of the method: as §2
Heterodera zeae [24] = test: Nematicidal activity against Heterodera zeae infective stage larvae assessed as nematode mortality at 0.5% under light conditions measured 48 hr post dose by stereoscopic microscopy; assay type: functional; summary of the method: as §2
Heterodera zeae [25] = test: Nematicidal activity against Heterodera zeae infective stage larvae assessed as nematode mortality at 0.25% under dark conditions measured 24 hr post dose by stereoscopic microscopy; assay type: functional; summary of the method: as §2
Heterodera zeae [26] = test: Nematicidal activity against Heterodera zeae infective stage larvae assessed as nematode mortality at 1% under dark conditions measured 48 hr post dose by stereoscopic microscopy; assay type: functional; summary of the method: as §2
Heterodera zeae [27] = test: Nematicidal activity against Heterodera zeae infective stage larvae assessed as nematode mortality at 1% under dark conditions measured 24 hr post dose by stereoscopic microscopy; assay type: functional; summary of the method: as §2
Heterodera zeae [28] = test: Nematicidal activity against Heterodera zeae infective stage larvae assessed as nematode mortality at 1% under light conditions measured 48 hr post dose by stereoscopic microscopy; assay type: functional; summary of the method: as §2
Heterodera zeae [29] = test: Nematicidal activity against Heterodera zeae infective stage larvae assessed as nematode mortality at 1% under light conditions measured 72 hr post dose by stereoscopic microscopy; assay type: functional; summary of the method: as §2
Heterodera zeae [30] = test: Nematicidal activity against Heterodera zeae infective stage larvae assessed as nematode mortality at 0.5% under light conditions measured 24 hr post dose by stereoscopic microscopy; assay type: functional; summary of the method: as §2
Heterodera zeae [31] = test: Nematicidal activity against Heterodera zeae infective stage larvae assessed as nematode mortality at 1% under dark conditions measured 72 hr post dose by stereoscopic microscopy; assay type: functional; summary of the method: as §2
Heterodera zeae [32] = test: Nematicidal activity against Heterodera zeae infective stage larvae assessed as nematode mortality at 0.125% under light conditions measured 48 hr post dose by stereoscopic microscopy; assay type: functional; summary of the method: as §2
Heterodera zeae [33] = test: Nematicidal activity against Heterodera zeae infective stage larvae assessed as nematode mortality at 2% under light conditions measured 5 to 60 min post dose by stereoscopic microscopy; assay type: functional, organism-based; summary of the method: as §1
Heterodera zeae [34] = test: Nematicidal activity against Heterodera zeae infective stage larvae assessed as nematode mortality at 0.5% under dark conditions measured 5 to 60 min post dose by stereoscopic microscopy; assay type: functional, organism-based; summary of the method: as §1
Heterodera zeae [35] = test: Nematicidal activity against Heterodera zeae infective stage larvae assessed as nematode mortality at 0.25% under light conditions measured 48 hr post dose by stereoscopic microscopy; assay type: functional; summary of the method: as §2
Heterodera zeae [36] = test: Nematicidal activity against Heterodera zeae infective stage larvae assessed as nematode mortality at 0.25% under light conditions measured 24 hr post dose by stereoscopic microscopy; assay type: functional; summary of the method: as §2

SMILES	Activity (Heterodera zeae [1])	mortality (Heterodera zeae [2]) [%]	Activity (Heterodera zeae [3])	Activity (Heterodera zeae [4])	mortality (Heterodera zeae [5]) [%]	Activity (Heterodera zeae [6])	Activity (Heterodera zeae [7])	mortality (Heterodera zeae [8]) [%]	mortality (Heterodera zeae [9]) [%]	Activity (Heterodera zeae [10])	mortality (Heterodera zeae [11]) [%]	Activity (Heterodera zeae [12])	Activity (Heterodera zeae [13])	mortality (Heterodera zeae [14]) [%]	mortality (Heterodera zeae [15]) [%]	mortality (Heterodera zeae [16]) [%]	mortality (Heterodera zeae [17]) [%]	Activity (Heterodera zeae [18])	mortality (Heterodera zeae [19]) [%]	mortality (Heterodera zeae [20]) [%]	other results
CCCCCCCCCCCCCCCCO [CETYL ALCOHOL]	inactive	40	inactive	inactive	0	inactive	inactive	100	80	inactive	70	inactive	inactive	50	40	0	100	inactive	80	0	mortality (Heterodera zeae [21]): 60%; Activity (Heterodera zeae [22]): inactive; mortality (Heterodera zeae [23]): 80%; mortality (Heterodera zeae [24]): 80%; mortality (Heterodera zeae [25]): 0%; mortality (Heterodera zeae [26]): 80%; mortality (Heterodera zeae [27]): 70%; mortality (Heterodera zeae [28]): 80%; mortality (Heterodera zeae [29]): 100%; mortality (Heterodera zeae [30]): 60%; mortality (Heterodera zeae [31]): 100%; mortality (Heterodera zeae [32]): 0%; Activity (Heterodera zeae [33]): inactive; Activity (Heterodera zeae [34]): inactive; mortality (Heterodera zeae [35]): 50%; mortality (Heterodera zeae [36]): 0%
CCCCCCCCCCCCCC(=O)O [MYRISTIC ACID]	inactive	50	inactive	inactive	20	inactive	inactive	80	80	inactive	40	inactive	inactive	30	40	20	50	inactive	50	20	mortality (Heterodera zeae [21]): 50%; Activity (Heterodera zeae [22]): inactive; mortality (Heterodera zeae [23]): 50%; mortality (Heterodera zeae [24]): 30%; mortality (Heterodera zeae [25]): 30%; mortality (Heterodera zeae [26]): 60%; mortality (Heterodera zeae [27]): 50%; mortality (Heterodera zeae [28]): 50%; mortality (Heterodera zeae [29]): 80%; mortality (Heterodera zeae [30]): 30%; mortality (Heterodera zeae [31]): 90%; mortality (Heterodera zeae [32]): 20%; Activity (Heterodera zeae [33]): inactive; Activity (Heterodera zeae [34]): inactive; mortality (Heterodera zeae [35]): 20%; mortality (Heterodera zeae [36]): 20%
CCCCCCCCCCCCCCCC(=O)O [PALMITIC ACID]	inactive	50	inactive	inactive	0	inactive	inactive	70	70	inactive	0	inactive	inactive	20	0	0	70	inactive	50	0	mortality (Heterodera zeae [21]): 0%; Activity (Heterodera zeae [22]): inactive; mortality (Heterodera zeae [23]): 50%; mortality (Heterodera zeae [24]): 50%; mortality (Heterodera zeae [25]): 0%; mortality (Heterodera zeae [26]): 80%; mortality (Heterodera zeae [27]): 80%; mortality (Heterodera zeae [28]): 70%; mortality (Heterodera zeae [29]): 80%; mortality (Heterodera zeae [30]): 0%; mortality (Heterodera zeae [31]): 80%; mortality (Heterodera zeae [32]): 0%; Activity (Heterodera zeae [33]): inactive; Activity (Heterodera zeae [34]): inactive; mortality (Heterodera zeae [35]): 10%; mortality (Heterodera zeae [36]): 0%
O=C(O)c1ccc(O)cc1 [PARABEN]	inactive	40	inactive	inactive	0	inactive	inactive	50	50	inactive	0	inactive	inactive	40	50	0	50	inactive	50	10	mortality (Heterodera zeae [21]): 0%; Activity (Heterodera zeae [22]): inactive; mortality (Heterodera zeae [23]): 40%; mortality (Heterodera zeae [24]): 40%; mortality (Heterodera zeae [25]): 0%; mortality (Heterodera zeae [26]): 40%; mortality (Heterodera zeae [27]): 0%; mortality (Heterodera zeae [28]): 50%; mortality (Heterodera zeae [29]): 100%; mortality (Heterodera zeae [30]): 0%; mortality (Heterodera zeae [31]): 70%; mortality (Heterodera zeae [32]): 40%; Activity (Heterodera zeae [33]): inactive; Activity (Heterodera zeae [34]): inactive; mortality (Heterodera zeae [35]): 40%; mortality (Heterodera zeae [36]): 0%
COc1c(O)cc2oc(-c3ccc(O)c(O)c3)c(O)c(=O)c2c1O [PATULETIN]	inactive	0	inactive	inactive	20	inactive	inactive	20	10	inactive	40	inactive	inactive	10	100	0	100	inactive	100	0	mortality (Heterodera zeae [21]): 0%; Activity (Heterodera zeae [22]): inactive; mortality (Heterodera zeae [23]): 20%; mortality (Heterodera zeae [24]): 20%; mortality (Heterodera zeae [25]): 0%; mortality (Heterodera zeae [26]): 60%; mortality (Heterodera zeae [27]): 20%; mortality (Heterodera zeae [28]): 40%; mortality (Heterodera zeae [29]): 100%; mortality (Heterodera zeae [30]): 20%; mortality (Heterodera zeae [31]): 60%; mortality (Heterodera zeae [32]): 50%; Activity (Heterodera zeae [33]): inactive; Activity (Heterodera zeae [34]): inactive; mortality (Heterodera zeae [35]): 70%; mortality (Heterodera zeae [36]): 20%
